Reference: the EternaBench riboswitch data

Tested on: MS2 coat protein
Assay: apparent Kd, MS2 coat protein; higher = weaker binding; RNA-MaP array; FMN 200 µM where present
In short: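 The apparent Kd comes from binding curves fitted cluster by cluster, filtered, and summarised as a median. Those curves followed SNAP-549-labelled MS2 coat protein from 0.7 or 1.5 nM, doubling to 3 µM, on Illumina sequencing-chip clusters where stalled E. coli RNA polymerase had transcribed the designs, without and then with constant ligand. The buffer was 100 mM Tris-HCl pH 7.5, 80 mM KCl, 4 mM MgCl2, BSA, DTT, yeast tRNA and Tween-20, and green signal was normalised to red-channel RNA signal and control-cluster median Fmax.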

[1] = designed as: OFF switch for flavin mononucleotide, no ligand
[2] = ligand present: flavin mononucleotide, designed as: OFF switch for flavin mononucleotide
[3] = designed as: ON switch for flavin mononucleotide, no ligand
[4] = ligand present: flavin mononucleotide, designed as: ON switch for flavin mononucleotide

| Sequence | apparent Kd [1] [nM] | apparent Kd [2] [nM] | apparent Kd [3] [nM] | apparent Kd [4] [nM] |
| --- | --- | --- | --- | --- |
| CAAAUUGCAGGAUAUACUGGGCCAGAGCCAUCGUGUAUUCCACAUGAGGAUCACCCAUGUAGAAGGGCACGUAC | 27.2 | 99.1 | – | – |
| UAAUGACCUGUACCUAGUUGGUGACAUGAGGAUCACCCAUGUCAGGAUAUCGGGUUUGAAAACAACGAGAAGGGACAACGGGUG | 20.9 | 42.1 | – | – |
| GGUUGGCGAGGAUAUACAUGAGGAUCACCCAUGUGGUCCUGUGGCUGGUCUAACCUUUGUAGAAGGCGCGGGUC | 225 | 186 | – | – |
| CAAGGGCAUGAGAAGGCAUAAUUUAUAAUACCACAUGUUUACAUGAGGAUCACCCAUGUUACCUAUGAGGAUAUCAUGCCUACA | 14.3 | 13.1 | – | – |
| GACAUACAUGAGGAUCACCCAUGUUCAGACGAACAAGGAUAUGUGUGGAAACCAUACUAUACAGAAGGUGUCUGUC | – | – | 78.4 | 36 |
| UGGUACAUCGGAGGAUAUCAUGUAUAGACAUGAGGAUCACCCAUGUCGUACGAGAGUACGGAGAUUGAGAAGGCCGAUGUACCU | – | – | 21 | 16.6 |
| UGAGCGCACGAGAAGGGCGGGUUCACGGGCUCCUGACGAGACAUGAGGAUCACCCAUGUAACCACGCAGGAUAUCGACCGGAUC | 20.9 | 141 | – | – |
| UAAAUGUGAGGAUAUCAGGUGUGCUAGAGAACUGGUACAUCUGAGAAGGCACAUGAGGAUCACCCAUGUUCUUC | 39 | 207 | – | – |
| ACAAAUCGAGGAUAUACAUGAGGAUCACCCAUGUGGAGCCCACUGCGCGGUUCUCAGCGUAGAAGGCGAAAACA | 30.4 | 99.9 | – | – |
| GCCAGAGCAGGAUAUUCAAUAAUUCACAUGAGGAUCACCCAUGUCCAGCGAAAGCUGGAAGGAGAAGGGCUCUGGC | 16.3 | 13.7 | – | – |
| GAAAACUGAGGAUAUACUUUGGGAAAAGAAAAGAUGAUGUUACAUGAGGAUCACCCAUGUAGAAGGCAGAAAAA | 25.9 | 36 | – | – |
| AUAAUUUUAUAUAUCAUUUUAAUCAGAAGGCAUAACAUGAGGAUCACCCAUGUAUAUUAUUGUUAUGAGGAUAUGAUUUGGUUA | 19.1 | 78.3 | – | – |
| CAAGGCGUUGACCGACUCCAGACAUGAGGAUCACCCAUGUAGAAGGAUAUGUACCGCACCCUUGGACAGAAGGUCUACUGGGUU | 17 | 38.9 | – | – |
| CGCAAGUAUACAUGAGGAUCACCCAUGUCAAUCAUGGUAUUCAGAAGGUACAAUUCAAUAUAUAGUAAGGAUAUGAAAUUUGCG | – | – | 107 | 112 |
| GGUUCCAACACAGGAUAUGCUAUCCUUUGGGUAGCAGAAGGGUGAAACAUGAGGAUCACCCAUGUGGAGCCAGGGCGUGAGCCC | – | – | 593 | 63.1 |
| AACAGCUCGUCAGGAUAUAUUAUAAUAAUACGGCAGUUUGUACAUGAGGAUCACCCAUGUUGUAUGUAGAAGGGACGAGCUGAA | 9.86 | 8.91 | – | – |
| UUGUUAUAUGUAGGAUAUGCAUAUUAUUAUUAUGCAGAAGGACAUGAGGAUCACCCAUGUGUAUUAUUAUUAUAUAUUAUAUAU | 23.2 | 33.2 | – | – |
| GCCAGCUCGUGAGGAUAUACAACACUGCUUCGGCAGUGUAUUAAGAUCACAUGAGGAUCACCCAUGUAGAAGGCACGAGCUGAU | 13.8 | 261 | – | – |
| UGAUUGCGUGUUAGGAUAUGGUUUGGUGUUUCGGGCUAGAAGGGACAUGAGGAUCACCCAUGUAACUGGCGGGU | 54.9 | 67.7 | – | – |
| UGAUACCAAGGAUAUACAUGAGGAUCACCCAUGUCGGACCGAUGUGUCUCCUCCUGCUGUAGAAGGUGGAAAAU | 39.9 | 55.6 | – | – |
| UUUAUUUCGGCAGGAUAUACAUGUAUAUAUAUUUCUUUAUAUCUUAUUACAUGAGGAUCACCCAUGUAGAAGGGCCUUCUUCUC | 55.1 | 49.2 | – | – |
| GCUCUAUGCUAGAAGGCGUGAAACAUGAGGAUCACCCAUGUCAGAGAUAUGAGGAUAUAGCAUAGAGCAAAAGACGGAAACGUC | – | – | 13.4 | 5.41 |
| CCUUUUGUAUAAGGAUAUGUAACAAGGUGUAGGUUUGUAGGACUUGCGCUUACAGAAGGUAUACAUGAGGAUCACCCAUGUCGA | 29.9 | 157 | – | – |
| CAGGUUAGAGGAUAUACGUAGGUACAGAUCUGUGUGUUUCUACAUGAGGAUCACCCAUGUAGAAGGCUAUCCUG | 25.6 | 20 | – | – |
| AAUAAGCUAGGAUAUACAUGAGGAUCACCCAUGUGAGGGCACGGCCGGCGCGUUUCCGGUAGAAGGAGUCAUAA | 34.5 | 25.2 | – | – |
| UCUCGGAGCAGAGGAUAUUACAUGAGGAUCACCCAUGUAUGAACCAAUAGCUGGAAACAGCAAUGUAAGAAGGCUGCUCCGACA | 12.4 | 169 | – | – |
| GGGCACGGAGGAUAUACAUGAGGAUCACCCAUGUGAUUAGGGCAGUACUUGCCGAUCCGUAGAAGGUUGGCCGA | 26.1 | 26.8 | – | – |
| AGAAACUACGAGAAGGACAUGUGGAAAAACGCAAACAUGAGGAUCACCCAUGUAGGAUAUCGUAGUUUCAGGAUCGUGAGAUCA | 304 | 367 | – | – |

| Sequence | apparent Kd [1] [nM] | apparent Kd [2] [nM] | apparent Kd [3] [nM] | apparent Kd [4] [nM] |
| --- | --- | --- | --- | --- |
| GAAUAUUCGUUGAACAUGAGGAUCACCCAUGUAACUUGACAUGAGGAUAUGGAUUCUAAUUGGAUCCAGAAGGUAUGAAUAUUC | – | – | – | 91.8 |
| UGGAUGUAGGAGAAGGAGGACUUCAUGAGGAUCACCCAUGUGUUAGUACUUAGGAUAUUUGACAACAUGAGGAUCACCCAUGUC | – | – | 138 | 113 |
| GCCUUAUCGGUCAGGAUAUACACCCGUCACUCCUUGUAGAAGGGACAUGAGGAUCACCCAUGUACAUUACAUUG | 31.3 | 28.1 | – | – |
| AAAUCAGCAGGAUAUACGAUGUUAUGCUAGAUAGCGGGACCACAUGAGGAUCACCCAUGUAGAAGGGCUAGAUA | 35 | 30.8 | – | – |
| GGGUACAUCGGAGGAUAUCAUGUAGACACAUGAGGAUCACCCAUGUCGAUGGAGACAUCGGAGAUUGAGAAGGCCGAUGUACCG | – | – | 435 | 23.9 |
| GUCAGCUCGUGAGGAUAUACAACACUGCGUCGGCAGUGUAUUAAGAUCACAUGAGGAUCACCCAUGUAGAAGGCACGAGCUGAU | 13.4 | 223 | – | – |
| UGGCUGAGUCGAGGAUAUGAUCUUCAUAUAUAUACAUGAGGAUCACCCAUGUAUAAUUACAUGGAUCAGAAGGCGACUCAGCCU | – | – | 29.4 | 9.47 |
| UGUCGGAAGUAGAAGGGUAUGACAUGAGGAUCACCCAUGUGAUUUGGGUAUACAGGAUAUGCUUAUAUAUAUGAUUAAAUUAUU | 451 | 248 | – | – |
| AGAUGACAAAGUCAUCUUCAACGGACAUGAGGAUCACCCAUGUAGGAUAUGCUACUCAAAGAGUAGCAGAAGGACAUGUGUCUU | 35 | 193 | – | – |
| UAAGUAUGUUGAGGAUAUUAUGUUUGGUGAGAUGACAUGAGGAUCACCCAUGUGUUAUCAGUUCUUAAGAAGGCAACAUACUUA | – | – | 25.7 | 17.8 |
| GGGUACAUCGGAGGAUAUCAUGUAAAUACAUGAGGAUCACCCAUGUCGAUGGAGACAUCCGAGAUUGAGAAGGCCGAUGUACCG | – | – | 29.3 | 13.3 |
| AAUAUAAAGCAGAAGGCCUUAUUACAUGAGGAUCACCCAUGUAAUCGUGGGAGGAUAUGCAUGAUACAACUACGUAUCGUAGCA | – | – | 9.33 | 5.19 |
| UAAACAUGAGGAUCACCCAUGUUAUGAUCGGUUGAUGAAAGUGAGGAUAUACAAAAUUUUAUGGAGUAGAAGGCACUGGGUUCU | – | – | 31.1 | 29.9 |
| UUUUCUACUGAGGAUAUUAUAUUACCCGACUGAUAAGAAGGCAGUACAUGAGGAUCACCCAUGUGGGUAGCCAU | 21.8 | 31 | – | – |
| ACUGUUUGAUUCCUCUUAUACAUGAGGAUCACCCAUGUUAUCGAGGAUAUGCAUUAGAGUGUUUGGCAGAAGGCGAUGUAAUUG | 6.9 | 23.4 | – | – |
| GAUCAACAUGAGGAUCACCCAUGUGAGGAUAUGAUACUAUGUACUUCGGUACAUAGUAUCAGAAGGCACAUAAA | 67.9 | 218 | – | – |
| GCUGCAUAGGCAGGAUAUGCAAAAGCAGAUGCAAAGCAUCUGCAAAAUACAUGAGGAUCACCCAUGUAGAAGGGCCUGUGCAGU | 23.1 | 20.6 | – | – |
| CCAUAACUGUGAGGAUAUUGUUGCGUUUAGUGACGAGAAGGCAUUCAUGUGAUAUAUACAUACAUGAGGAUCACCCAUGUUGUA | – | – | 31 | 25.5 |
| ACCUUACUGGUCAGGAUAUACAGUCUUGGGUGGGUGUAGAAGGGACAUGAGGAUCACCCAUGUAGGUUGCAGCA | 129 | 126 | – | – |
| GAUCAACAUGAGGAUCACCCAUGUGAGGAUAUGAUACUAUGUACUUCGGUACAUAGUAUCAGAAGGCACUAGGA | 65.6 | 192 | – | – |
| AAUAACAGAGGAUAUACUAUUUUAUGUGUUUGUUAUUUUGAACAUGAGGAUCACCCAUGUAGAAGGCUGAUUAA | 44.4 | 43.9 | – | – |
| CUAUCUUGCAAGGAUAUGCAAUUUAUUAUUUAUGCAGAAGGUGCUACAUGAGGAUCACCCAUGUUUCUGGGUUU | 134 | 257 | – | – |
| AGACAGAUCGAGAAGGGAACAUGAGGAUCACCCAUGUGGAAGACUUGAUGUUCAGGAUAUCGAAAGCCUGAGUUAGAUGAAUUG | 26.5 | 115 | – | – |
| AGAUAACAUGUAGGAUAUCGAGGCCUGAGGCCUCGAGAAGGACAUGAGGAUCACCCAUGUUUGCCGAGCAUGGAAUCACGCACU | 18.4 | 54.6 | – | – |
| UGCUGUGUCAGAGGAUAUACAUCAAUAAUCCAUUGCAAAUAGCGAUGGACAUGAGGAUCACCCAUGUAGAAGGCUGUCACAGCA | 111 | 384 | – | – |
| GCCAUCACAUGAGGAUAUGCUCCCGUUUCGGGAGCAGAAGGCAUGUCAUAAGACAUGAGGAUCACCCAUGUAUUUAAGAUGGCA | – | – | 227 | 9.52 |
| AUAGACAUACAGCCACAUGAGGAUCACCCAUGUACGCUGACGAGAAGGGUCAGCUAGCAGAGGUGACAGGAUAUCGGACAUGAA | – | – | 149 | 89 |
